Data published in ChEMBL document CHEMBL4602689, “Absolute Configuration and Antibiotic Activity of Piceamycin” (J Nat Prod, 2020).
Calls of active or inactive are those of the source. The rule behind the calls is not given here.

Legend:
[1] = test system: Klebsiella pneumoniae; assay: Antibacterial activity against Klebsiella pneumoniae ATCC 10031 assessed as reduction in microbial growth after 24 hrs by two-fold serial dilution method; type: functional; conditions: ATCC 10031, 24 h
Summary of the method: (§1)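 Strains grown overnight in Mueller–Hinton broth at 37 °C, centrifuged and washed twice in sterile water. DMSO stocks were 2-fold serially diluted in MHB (128 to 0.015 μg/mL). Final inoculum was 5 × 10⁴ cfu/mL, incubated 24 h at 37 °C. MIC is the lowest concentration inhibiting growth. Controls were ampicillin, tetracycline, streptomycin and DMSO.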

[2] = test system: Aspergillus fumigatus; assay: Growth inhibition of Aspergillus fumigatus HIC 6094; type: functional, organism-based
[3] = test system: SNU-638; assay: Antiproliferative activity against human SNU638 cells assessed as reduction in cell viability by sulforhodamine B assay; type: functional, cell-based
Summary of the method: (§2)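 Cells kept in RPMI 1640 with 10% heat-inactivated FBS plus penicillin, streptomycin and amphotericin B, at 37 °C and 5% CO₂. Cells seeded in 96-well plates and treated for the indicated times; zero-day controls read after 30 min. Fixed, stained with 0.4% SRB in 1% acetic acid, dye dissolved in 10 mM Tris pH 10.0, A515 read. IC50 by nonlinear regression.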

[4] = test system: K562; assay: Antiproliferative activity against human K562 cells assessed as reduction in cell viability by sulforhodamine B assay; type: functional, cell-based; summary of the method: as §2
[5] = test system: Candida albicans; assay: Growth inhibition of Candida albicans ATCC 10231; type: functional, organism-based
[6] = test system: Enterococcus faecalis; assay: Antibacterial activity against Enterococcus faecalis ATCC 19433 assessed as reduction in microbial growth after 24 hrs by two-fold serial dilution method; type: functional; conditions: ATCC 19433, 24 h; summary of the method: as §1
[7] = test system: SK-HEP1; assay: Antiproliferative activity against human SKHEP1 cells assessed as reduction in cell viability by sulforhodamine B assay; type: functional, cell-based
Summary of the method: (§3)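 Cells kept in DMEM with 10% heat-inactivated FBS plus penicillin, streptomycin and amphotericin B, at 37 °C and 5% CO₂. SRB assay: cells seeded in 96-well plates and treated for the indicated times, with 30-min zero-day controls. Fixed, stained with 0.4% SRB in 1% acetic acid, solubilized in 10 mM Tris pH 10.0, absorbance at 515 nm. IC50 by nonlinear regression.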

[8] = test system: Salmonella enterica; assay: Antibacterial activity against Salmonella enterica ATCC 14028 assessed as reduction in microbial growth after 24 hrs by two-fold serial dilution method; type: functional; conditions: ATCC 14028, 24 h; summary of the method: as §1
[9] = test system: MDA-MB-231; assay: Antiproliferative activity against human MDA-MB-231 cells assessed as reduction in cell viability by sulforhodamine B assay; type: functional, cell-based; summary of the method: as §3
[10] = test system: Bacillus thuringiensis; assay: Antibacterial activity against Bacillus thuringiensis KACC 10168 assessed as reduction in microbial growth after 24 hrs by two-fold serial dilution method; type: functional; conditions: KACC 10168, 24 h
Summary of the method: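 Bacteria grown overnight in tryptic soy broth at 28 °C, centrifuged and washed twice in sterile water. Compounds in DMSO were serially diluted 2-fold in TSB from 128 to 0.015 μg/mL. Final inoculum was 5 × 10⁴ cfu/mL, incubated 24 h at 28 °C. MIC taken as the lowest concentration inhibiting growth. Controls were ampicillin, tetracycline, streptomycin and DMSO.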

[11] = test system: A549; assay: Antiproliferative activity against human A549 cells assessed as reduction in cell viability by sulforhodamine B assay; type: functional, cell-based; summary of the method: as §2
[12] = test system: Enterococcus faecium; assay: Antibacterial activity against Enterococcus faecium ATCC 19434 assessed as reduction in microbial growth after 24 hrs by two-fold serial dilution method; type: functional; conditions: ATCC 19434, 24 h; summary of the method: as §1
[13] = test system: Trichophyton mentagrophytes; assay: Growth inhibition of Trichophyton mentagrophytes IFM 40996; type: functional, organism-based
[14] = test system: Escherichia coli; assay: Antibacterial activity against Escherichia coli ATCC 25922 assessed as reduction in microbial growth after 24 hrs by two-fold serial dilution method; type: functional; conditions: ATCC 25922, 24 h; summary of the method: as §1
[15] = test system: HCT-116; assay: Antiproliferative activity against human HCT116 cells assessed as reduction in cell viability by sulforhodamine B assay; type: functional, cell-based; summary of the method: as §2
[16] = test system: Proteus hauseri; assay: Antibacterial activity against Proteus hauseri NBRC 3851 assessed as reduction in microbial growth after 24 hrs by two-fold serial dilution method; type: functional; conditions: NBRC 3851, 24 h; summary of the method: as §1
[17] = test system: Staphylococcus aureus; assay: Antibacterial activity against Staphylococcus aureus ATCC 25923 assessed as reduction in microbial growth after 24 hrs by two-fold serial dilution method; type: functional; conditions: ATCC 25923, 24 h; summary of the method: as §1
[18] = test system: Trichophyton rubrum; assay: Growth inhibition of Trichophyton rubrum NBRC 9185; type: functional, organism-based

Row | MIC [1] [µg/mL] | IC50 [3] [nM] | IC50 [4] [nM] | MIC [6] [µg/mL] | IC50 [7] [nM] | MIC [8] [µg/mL] | IC50 [9] [nM] | MIC [10] [µg/mL] | IC50 [11] [nM] | MIC [12] [µg/mL] | MIC [14] [µg/mL] | IC50 [15] [nM] | MIC [16] [µg/mL] | MIC [17] [µg/mL] | Structure (SMILES) | growth inhibition (GI) [2] | growth inhibition (GI) [5] | growth inhibition (GI) [13] | growth inhibition (GI) [18]
1 | 0.44 |  |  |  |  |  |  |  |  |  |  |  |  |  | CN(C)[C@@H]1C(O)=C(C(N)=O)C(=O)[C@@]2(O)C(O)=C3C(=O)c4c(O)cccc4[C@@](C)(O)[C@H]3C[C@@H]12 [TETRACYCLINE] |  |  |  | 
2 | > 130 | 380 | 740 | 32 | 320 | 0.083 | 660 | 3.2 | 280 | 5.3 | > 130 | 220 | 0.025 | 0.025 | C[C@@H]1\C=C/C=C/C=C\C=C\C=C\C(=O)C2=C(O)C(=O)C[C@@]2(C)/C=C/C=C\C=C/C(=O)NC1 | inactive | inactive | inactive | inactive
3 | > 130 | 850 | 960 | > 130 | 1870 | 130 | 1000 | 380 | 780 | 130 | > 130 | 1010 | 130 | > 130 | CC1=C/C[C@@H](O)CC(=O)/C=C/C=C/C=C\C=C\C=C/[C@@H](C)CNC(=O)\C=C/C=C\C=C\1 |  |  |  | 
4 |  |  |  |  |  |  |  | 130 |  |  |  |  |  |  | CN[C@@H]1[C@H](O[C@H]2[C@H](O[C@H]3[C@H](O)[C@@H](O)[C@H](N=C(N)N)[C@@H](O)[C@@H]3N=C(N)N)O[C@@H](C)[C@]2(O)C=O)O[C@@H](CO)[C@H](O)[C@H]1O [STREPTOMYCIN] |  |  |  | 
5 |  | 520 | 980 |  | 380 |  | 3320 |  | 600 |  |  | 1360 |  |  | COc1cc([C@@H]2c3cc4c(cc3[C@@H](O[C@@H]3O[C@@H]5CO[C@@H](C)O[C@H]5[C@H](O)[C@H]3O)[C@H]3COC(=O)[C@H]23)OCO4)cc(OC)c1O [ETOPOSIDE] |  |  |  | 
6 |  |  |  |  |  |  |  |  |  |  |  |  |  |  | CC1=C\C[C@@H](O)CC(=O)/C=C/C=C/C=C\C=C\C=C/[C@@H](C)CNC(=O)\C=C/C=C/C=C/1 | inactive | inactive | inactive | inactive

Row | Structure (SMILES) | MIC [1] [µg/mL] | IC50 [3] [nM] | IC50 [4] [nM] | MIC [6] [µg/mL] | IC50 [7] [nM] | MIC [8] [µg/mL] | IC50 [9] [nM] | MIC [10] [µg/mL] | IC50 [11] [nM] | MIC [12] [µg/mL] | MIC [14] [µg/mL] | IC50 [15] [nM] | MIC [16] [µg/mL] | MIC [17] [µg/mL] | growth inhibition (GI) [2] | growth inhibition (GI) [5] | growth inhibition (GI) [13] | growth inhibition (GI) [18]
7 | CC1(C)S[C@@H]2[C@H](NC(=O)[C@H](N)c3ccccc3)C(=O)N2[C@H]1C(=O)O [AMPICILLIN] | > 130 |  |  | 0.5 |  | 0.25 |  |  |  | 1 | 16 |  | 0.03 | 0.17 |  |  |  | 
